Assay results as given in ChEMBL document CHEMBL4261493, “Development of novel β-carboline-based hydroxamate derivatives as HDAC inhibitors with DNA damage and apoptosis inducing abilities” (Medchemcomm, 2017).
The source made the active and inactive calls. The calls are words filed in the database; no cut-off is given here.

Key:
[1] = system: HepG2; assay: Induction of apoptosis in human HepG2 cells assessed as increase in cleaved PARP expression at 5 uM after 48 hrs by Western blot analysis; format: functional, cell-based
Procedure, shortened: (§1)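 Sub-confluent HepG2 cells incubated with or without compound (1.0–4.0 μM) or SAHA (5.0 μM) for 48 h. Lysates immunoblotted for Bax, Bcl-2, cleaved caspase-3 and PARP, with β-actin as internal control. Densitometric scanning gave levels relative to β-actin, as mean ± SD of three separate experiments.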

[2] = Half life in rat liver microsomes at 5 uM in presence of NADPH by LC-MS analysis
[3] = system: HepG2; assay: Induction of apoptosis in human HepG2 cells at 5 uM after 48 hrs by Annexin-V FITC/propidium iodide staining based flow cytometry relative to control; format: functional
Procedure, shortened: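 HepG2 cells treated for 48 h with vehicle, compound at 1.0, 2.0 or 4.0 μM, or SAHA at 5.0 μM. Cells stained with FITC-annexin V/PI and analysed by flow cytometry. Percentage of apoptotic cells reported as mean ± SD of three independent experiments; significance tested versus control.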

[4] = system: Calf thymus DNA; assay: Binding affinity to calf thymus DNA assessed as decrease in maximum absorption wavelength by UV-Vis spectroscopic titration method; format: nucleic-acid assay; conditions: Bos taurus
[5] = system: HepG2; assay: Induction of apoptosis in human HepG2 cells assessed as increase in cleaved caspase3 expression at 5 uM after 48 hrs by Western blot analysis; format: functional, cell-based; procedure, shortened: as §1
[6] = system: LoVo; assay: Antiproliferative activity against human LoVo cells after 48 hrs by MTT assay; format: functional, cell-based
[7] = system: HepG2; assay: Antiproliferative activity against human HepG2 cells after 48 hrs by MTT assay; format: functional, cell-based; conditions: HepG2, 48 h
[8] = target: Histone deacetylase; assay: Inhibition of HDAC in human HeLa nuclear extract using Boc-Lys(acetyl)-AMC as substrate measured after 60 mins by fluorescence assay; format: protein assay
[9] = system: HCT-116; assay: Antiproliferative activity against human HCT116 cells after 48 hrs by MTT assay; format: functional, cell-based; conditions: HCT-116, 48 h
[10] = system: SMMC-7721; assay: Antiproliferative activity against human SMMC7721 cells after 48 hrs by MTT assay; format: functional, cell-based; conditions: SMMC-7721, 48 h
[11] = system: Calf thymus DNA; assay: Binding affinity to calf thymus DNA assessed as maximum absorption wavelength by UV-Vis spectroscopic titration method; format: nucleic-acid assay; conditions: Bos taurus

O=C(CCCCCCC(=O)Nc1ccccc1)NO [VORINOSTAT]
Activity [1]: Active | half-life at 5 µM [2]: 44 min | Activity [3]: 34.5% | Activity [4]: inactive | Activity [5]: Active

Cc1nc(C(=O)N(C)Cc2ccc(C(=O)NO)cc2)cc2c1[nH]c1ccccc12
IC50 [6]: > 12.5 µM | IC50 [7]: > 12.5 µM | IC50 [8]: 3.06 µM | IC50 [9]: > 12.5 µM | IC50 [10]: > 12.5 µM

CCCCN(Cc1ccc(C(=O)NO)cc1)C(=O)c1cc2c(cn1)[nH]c1ccccc12
IC50 [7]: > 12.5 µM | IC50 [8]: 2.69 µM | IC50 [9]: > 12.5 µM | IC50 [10]: > 12.5 µM

CCN(Cc1ccc(C(=O)NO)cc1)C(=O)c1cc2c(cn1)[nH]c1ccccc12
IC50 [7]: > 12.5 µM | IC50 [8]: 4.78 µM | IC50 [9]: > 12.5 µM | IC50 [10]: > 12.5 µM

CCCCN(Cc1ccc(C(=O)NO)cc1)C(=O)c1cc2c([nH]c3ccccc32)c(-c2cccc(OC)c2)n1
IC50 [6]: 7.63 µM | IC50 [7]: 5.16 µM | IC50 [8]: 0.37 µM | IC50 [9]: 4.32 µM | IC50 [10]: 5.75 µM

COc1ccc(-c2nc(C(=O)N(C)Cc3ccc(C(=O)NO)cc3)cc3c2[nH]c2ccccc23)cc1
IC50 [6]: > 12.5 µM | IC50 [7]: 10.5 µM | IC50 [8]: 0.96 µM | IC50 [9]: 9.76 µM | IC50 [10]: > 12.5 µM

CCCCN(Cc1ccc(C(=O)NO)cc1)C(=O)c1cc2c([nH]c3ccccc32)c(C)n1
IC50 [6]: > 12.5 µM | IC50 [7]: 11.7 µM | IC50 [8]: 0.93 µM | IC50 [9]: > 12.5 µM | IC50 [10]: > 12.5 µM

CCCCN(Cc1ccc(C(=O)NO)cc1)C(=O)c1cc2c([nH]c3ccccc32)c(-c2ccc(OC)cc2)n1
IC50 [6]: 4.76 µM | IC50 [7]: 3.37 µM | IC50 [8]: 0.34 µM | IC50 [9]: 3.02 µM | IC50 [10]: 5.25 µM

CN(Cc1ccc(C(=O)NO)cc1)C(=O)c1cc2c(cn1)[nH]c1ccccc12
IC50 [7]: > 12.5 µM | IC50 [8]: 5.63 µM | IC50 [9]: > 12.5 µM | IC50 [10]: > 12.5 µM

CCN(Cc1ccc(C(=O)NO)cc1)C(=O)c1cc2c([nH]c3ccccc32)c(-c2ccc(OC)cc2)n1
IC50 [6]: 9.24 µM | IC50 [7]: 8.34 µM | IC50 [8]: 0.83 µM | IC50 [9]: 6.07 µM | IC50 [10]: 10.3 µM

CCCN(Cc1ccc(C(=O)NO)cc1)C(=O)c1cc2c([nH]c3ccccc32)c(-c2cccc(OC)c2)n1
IC50 [6]: 5.31 µM | IC50 [7]: 3.64 µM | IC50 [8]: 0.23 µM | IC50 [9]: 2.96 µM | IC50 [10]: 4.12 µM

CCCN(Cc1ccc(C(=O)NO)cc1)C(=O)c1cc2c(cn1)[nH]c1ccccc12
IC50 [7]: > 12.5 µM | IC50 [8]: 2.82 µM | IC50 [9]: > 12.5 µM | IC50 [10]: > 12.5 µM

CCN(Cc1ccc(C(=O)NO)cc1)C(=O)c1cc2c([nH]c3ccccc32)c(C)n1
IC50 [6]: > 12.5 µM | IC50 [7]: > 12.5 µM | IC50 [8]: 1.75 µM | IC50 [9]: > 12.5 µM | IC50 [10]: > 12.5 µM

COc1ccc2c(c1)[nH]c1c(C)nccc12 [HARMINE]
Activity [11]: 320 nm | IC50 [8]: > 10 µM

CCCN(Cc1ccc(C(=O)NO)cc1)C(=O)c1cc2c([nH]c3ccccc32)c(C)n1
IC50 [6]: > 12.5 µM | IC50 [7]: 9.83 µM | IC50 [8]: 0.85 µM | IC50 [9]: 10.5 µM | IC50 [10]: 11.6 µM
